Broadly, the IC50 is the concentration needed to halve the response being measured. Low readings indicate greater potency in that assay, high ones weaker potency in that assay.

Here are results for 37 molecules from ChEMBL document CHEMBL1134776, “Novel azo derivatives as prodrugs of 5-aminosalicylic acid and amino derivatives with potent platelet activating factor antagonist activity” (J Med Chem, 2001).

Holding throughout (assay type): functional
For assay [1], the system named is Rattus norvegicus. Description: Dose required to reduce the lowering of the arterial blood pressure caused by PAF by 50 % in rats intravenously. To be noted: iv, read-out: ID50 (the source's name). The method, boiled down:
(§1)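 Male Sprague-Dawley rats (180–220 g) were anesthetized with pentobarbital (50 mg/kg ip), and blood pressure was recorded from the left carotid artery. Compound in saline (1 mL/kg) was given iv via a femoral vein 3 min before PAF (0.5 µg/kg iv). ID50 came from linear regression of one curve with ≥4 doses (15–85% inhibition), each point the mean of ≥2 experiments.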

For assay [2], the species on record is Oryctolagus cuniculus. Description: Concentration required to inhibit PAF-induced maximum aggregation by 50%. The method, boiled down:
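Platelet-rich plasma was prepared by centrifuging blood at 250 g for 10 min at 4 °C, then diluted with platelet-poor plasma (3000g, 10 min) to 3.5 × 10^5 platelets/mm3. Aggregation was induced with C18-PAF (1.5 × 10^-8 M) and read in an aggregometer as maximum aggregation. IC50 came from linear regression of one curve with ≥4 points (15–85% inhibition), each point the mean of 1–3 experiments.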

The species entered for assay [3] is Rattus norvegicus. Description: Dose required to reduce the lowering of the arterial blood pressure caused by PAF by 50 %. The conditions noted are these: read-out: ID50 (the source's name). The method, boiled down: as §1
For assay [4], the species on record is Rattus norvegicus. Kind of assay: Effect of compound on myeloperoxidase activity was evaluated in rat. The method, boiled down:
(§2)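 Female Wistar rats (180–220 g) were fasted overnight and given 30 mg TNBS in 0.25 mL 50% ethanol intrarectally by cannula inserted 8 cm, under anesthesia. Compounds were dosed orally in 1% methylcellulose for 5 days before induction and 24 h after. Colons were removed at 48 h and blind-scored 0–10 for macroscopic damage. Diarrhea was analyzed by χ2, means by ANOVA, and scores by Mann–Whitney.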

For assay [5], the species on record is Rattus norvegicus. Kind of assay: Colonic weight was measured in rats. The method, boiled down:
as §2

Assay [6] is filed under the species Rattus norvegicus. Kind of assay: % of rats exhibiting diarrhea. The method, boiled down:
as §2

Assay [7] is filed under the species Rattus norvegicus. Description: Damage to the colon observed after 48 hr after colitis induction in rats. The method, boiled down: as §2
For assay [8], the species on record is Rattus norvegicus. Kind of assay: Effect of compound on LTB4 production was measured in rat. The method, boiled down:
as §2

Regarding `Cc1nc2cnccc2n1Cc1ccc(S(=O)(=O)N[C@@H](CC(C)C)C(=O)NCc2ccc(N)cc2)cc1`, the ED50 in assay [1] was determined as 0.075 mg/kg. Besides, the IC50 in assay [2] is 120 nM.
For `Cc1nc2cnccc2n1CC1CCN(C(=O)/C=C(/c2ccccc2)c2cccc(N)c2)CC1`, in assay [2], the IC50 worked out at 190 nM.
The molecule `Cc1nc2cnccc2n1CC1CCN(C(=O)CN(c2ccccc2)S(=O)(=O)c2ccc(N)cc2)CC1` displayed an IC50 in assay [2] of 75 nM.
The same measure, in the same setting: the result for `Cc1nc2cnccc2n1CC1CCN(C(=O)CN(C)C(=O)c2ccc(N)cc2)CC1` reads 1270 nM.
As for `Cc1nc2cnccc2n1CC1CCN(C(=O)/C=C/c2ccc(N)cc2)CC1`, the midpoint of inhibition in assay [2], the IC50, lay at 1200 nM. Besides, the ED50 in assay [3] stood at 1.23 mg/kg.
In turn, `Cc1nc2cnccc2n1CC1CCN(C(=O)CC(C)c2ccc(N)cc2)CC1` (stereo unspecified) gave an IC50 in assay [2] of 11 nM. Besides, the ED50 in assay [3] amounted to 0.24 mg/kg.
For the molecule `CCOC(=O)[C@H](Cc1ccc(N)cc1)NS(=O)(=O)c1ccc(Cn2c(C)nc3cnccc32)cc1`, in assay [1], the ED50 is 0.19 mg/kg. Besides, the IC50 in assay [2] amounted to 740 nM.
The molecule `CCOC(=O)C(CC(=O)N1CCC(Cn2c(C)nc3cnccc32)CC1)c1ccc(N)cc1` (stereo unspecified) displayed an IC50 in assay [2] of 74 nM. The ED50 in assay [3] was 0.56 mg/kg.
In turn, `CCOC(=O)[C@H](CC(C)C)N(Cc1ccc(N)cc1)S(=O)(=O)c1ccc(Cn2c(C)nc3cnccc32)cc1` registered an IC50 in assay [2] of 12 nM.
Same read-out and setting: as for `CCOC(=O)[C@H](CC(C)C)N(C(=O)c1ccc(N)cc1)S(=O)(=O)c1ccc(Cn2c(C)nc3cnccc32)cc1`, the figure is 30 nM.
Regarding `Cc1nc2cnccc2n1CC1CCN(C(=O)CC(C)(C)c2ccc(/N=N\c3ccc(O)c(C(=O)O)c3)cc2)CC1`, in assay [2], 1600 nM corresponded to half-maximal inhibition (IC50). For the same molecule, in assay [3], the ED50 was 0.11 mg/kg.
For `Cc1nc2cnccc2n1CC1CCN(C(=O)/C=C(/c2ccccc2)c2ccc(/N=N\c3ccc(O)c(C(=O)O)c3)cc2)CC1`, the Activity in assay [4] is listed as <445.9 U (g of tissue)-1. Also, the IC50 in assay [2] was found to be 4100 nM. In addition, in assay [5], the Colonic weight is below 149.6 mg/cm. Besides, the Animals in assay [6] is below 25%. Moreover, the Damage score in assay [7] is <7.5 0-10. Also, the Production in assay [8] is given as <4.5 ng (g of tissue)-1. The ED50 in assay [3] was 2.81 mg/kg.
`CCOC(=O)[C@H](Cc1ccc(N)cc1)NC(=O)N1CCC(Cn2c(C)nc3cnccc32)CC1` had a half-maximal inhibitory concentration (IC50) in assay [2] of 32 nM. Also, the ED50 in assay [3] came out at 1.13 mg/kg.
With `Cc1nc2cnccc2n1CC1CCN(C(=O)CN(CC(C)C)S(=O)(=O)c2ccc(N)cc2)CC1`, in assay [1], the ED50 turned out to be 0.029 mg/kg. Further, 610 nM corresponded to half-maximal inhibition in assay [2] (IC50).
In assay [2], `Cc1nc2cnccc2n1CC1CCN(C(=O)/C=C(\c2ccccc2)c2ccc(/N=N\c3ccc(O)c(C(=O)O)c3)cc2)CC1` returned an IC50 of 7300 nM.
Regarding `CCOC(=O)[C@H](CC(C)C)N(Cc1cccc(N)c1)S(=O)(=O)c1ccc(Cn2c(C)nc3cnccc32)cc1`, in assay [2], the IC50 was 17 nM. In assay [3], the ED50 came out at 0.043 mg/kg.
The molecule `Cc1nc2cnccc2n1CC1CCN(C(=O)CC(C)(C)c2ccc(N)cc2)CC1` registered an IC50 in assay [2] of 19 nM. That is a double-digit nanomolar value.
Turning to `Cc1nc2cnccc2n1Cc1ccc(S(=O)(=O)N(C)c2cccc(N)c2)cc1`, the ED50 in assay [1] worked out at 0.22 mg/kg. In assay [2], this molecule came in with an IC50 of 300 nM.
In turn, `CCOC(=O)[C@H](CC(C)C)N(Cc1ccc(/N=N\c2ccc(O)c(C(=O)O)c2)cc1)S(=O)(=O)c1ccc(Cn2c(C)nc3cnccc32)cc1` had an IC50 in assay [2] of 490 nM. Further, the ED50 in assay [3] came out at 1.31 mg/kg.
Molecule `CCOC[C@H](CC(C)C)N(Cc1ccc(N)cc1)S(=O)(=O)c1ccc(Cn2c(C)nc3cnccc32)cc1` had an IC50 in assay [2] of 16 nM.
The molecule `Cc1nc2cnccc2n1CC1CCN(C(=O)CC(NC(=O)c2ccc(N)cc2)c2ccccc2)CC1` (stereo unspecified) had an IC50 in assay [2] of 2200 nM. In addition, in assay [3], the ED50 amounted to 0.19 mg/kg.
On the same counts, the results for `Cc1nc2cnccc2n1CC1CCN(C(=O)CN(c2ccccc2)S(=O)(=O)c2ccc(/N=N\c3ccc(O)c(C(=O)O)c3)cc2)CC1` are 4010 nM and 0.19 mg/kg.
Take `CCOC(=O)[C@H](CC(C)C)N(C(=O)c1ccc(/N=N\c2ccc(O)c(C(=O)O)c2)cc1)S(=O)(=O)c1ccc(Cn2c(C)nc3cnccc32)cc1`: the IC50 in assay [2] worked out at 1470 nM. In assay [3], the ED50 amounted to 0.47 mg/kg.
`CCOC(=O)N(CC(=O)N1CCC(Cn2c(C)nc3cnccc32)CC1)c1ccc(N)cc1` had a concentration for half-maximal inhibition (IC50) in assay [2] of 250 nM.
In assay [2], `Cc1nc2cnccc2n1CC1CCN(C(=O)C(C)c2ccc(N)cc2)CC1` (stereo unspecified) gave an IC50 of 430 nM. Further, in assay [3], the ED50 worked out at 1.47 mg/kg.
As for `Cc1nc2cnccc2n1Cc1ccc(S(=O)(=O)N(C)[C@@H](CC(C)C)C(=O)NCc2cccc(N)c2)cc1`, the ED50 in assay [1] came out at 0.28 mg/kg. Besides, the IC50 in assay [2] worked out at 250 nM.
In assay [2], `Cc1nc2cnccc2n1CC1CCN(C(=O)/C=C(\c2ccccc2)c2ccc(N)cc2)CC1` came in with an IC50 of 5 nM. Also, the ED50 in assay [3] was found to be 0.01 mg/kg.
Regarding `Cc1nc2cnccc2n1CC1CCN(C(=O)NC(C)c2ccc(N)cc2)CC1` (stereo unspecified), it took 1600 nM to reach half-maximal inhibition in assay [2] (IC50).
For the molecule `O=C(O)c1cc(/N=N/c2ccc(S(=O)(=O)Nc3ccccn3)cc2)ccc1O` [SULFASALAZINE], the Activity in assay [4] was 683.3 U (g of tissue)-1. In addition, the IC50 in assay [2] was above 200000 nM. Besides, the Colonic weight in assay [5] was 154.4 mg/cm. In assay [6], this molecule had an Animals of 62.5%. In addition, the Damage score in assay [7] was 8 0-10.
Molecule `Cc1nc2cnccc2n1CC1CCN(C(=O)/C=C(/c2ccccc2)c2ccc(N)cc2)CC1` returned an IC50 in assay [2] of 8 nM. Besides, in assay [3], the ED50 was determined as 0.029 mg/kg.
`CCOC(=O)NC(CC(=O)N1CCC(Cn2c(C)nc3cnccc32)CC1)c1ccc(N)cc1` (stereo unspecified) had an IC50 in assay [2] of 270 nM. Moreover, the ED50 in assay [3] was found to be 0.13 mg/kg.
The molecule `Cc1nc2cnccc2n1CC1CCN(C(=O)CC(Nc2ccc(N)cc2)c2ccccc2)CC1` (stereo unspecified) came in with an IC50 in assay [2] of 29 nM. Also, in assay [3], the ED50 amounted to 0.11 mg/kg.
On the same counts, the results for `C/C(=C\C(=O)N1CCC(Cn2c(C)nc3cnccc32)CC1)c1ccc(N)cc1` are 60 nM and 0.17 mg/kg.
Taken in the same sequence, the figures for `CCOC[C@H](CC(C)C)N(Cc1ccc(/N=N\c2ccc(O)c(C(=O)O)c2)cc1)S(=O)(=O)c1ccc(Cn2c(C)nc3cnccc32)cc1` were 400 nM and 2.51 mg/kg.
Molecule `O=C(O)CCNC(=O)c1ccc(/N=N/c2ccc(O)c(C(=O)O)c2)cc1` [BALSALAZIDE] registered an IC50 in assay [2] above 200000 nM.
With `Cc1nc2cnccc2n1CC1CCN(C(=O)NCc2ccc(N)cc2)CC1`, it took 1550 nM to reach half-maximal inhibition in assay [2] (IC50). For the same molecule, in assay [3], the ED50 was 2.42 mg/kg.
As for `CCOC[C@H](CC(C)C)N(C(=O)c1ccc(N)cc1)S(=O)(=O)c1ccc(Cn2c(C)nc3cnccc32)cc1`, the ED50 in assay [1] was 0.3 mg/kg. Besides, 1280 nM corresponded to half-maximal inhibition in assay [2] (IC50).
